In ChEMBL document CHEMBL5113395, “Azetidin-2-one-based small molecules as dual hHDAC6/HDAC8 inhibitors: Investigation of their mechanism of action and impact of dual inhibition profile on cell viability” (Eur J Med Chem, 2022):
Each block holds one compound with its values, some of them ahead of it. Active and inactive are the calls of the source. The rule behind the calls is not given here.

Key:
Homo sapiens [1] = species: Homo sapiens; assay: Selectivity index, ratio of IC50 for inhibition of recombinant human full length N-terminal GST-tagged HDAC6 expressed in Sf9 cells to IC50 for inhibition of recombinant human HDAC8
Outline: (§1)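 HDAC1 and HDAC6 IC50 values from the ZMAL fluorogenic assay: 37 °C for 90 min, then trypsin/TSA development, read at ex 390/em 460 nm. HDAC8 IC50 from the kit enzyme (0.45 U/reaction), 0.5% DMSO, 15 min preincubation with compound, 50 μM Fluor de Lys substrate, 1 h at 30 °C. HDAC8 reaction quenched with TSA (2 μM) in developer, 1 h, read at ex 370/em 450 nm, IC50 by nonlinear regression. Ratio of IC50s.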

[2] = target: T1, Histone deacetylase 8 (Homo sapiens) (UniProt Q9BY41); assay: Inhibition of HDAC8 in human U-937 cells assessed as increase in acetylation level of SMC3 at 10 uM measured after 48 hrs by Western blot analysis; assay type: cell-based
T1 sequence (whole entry): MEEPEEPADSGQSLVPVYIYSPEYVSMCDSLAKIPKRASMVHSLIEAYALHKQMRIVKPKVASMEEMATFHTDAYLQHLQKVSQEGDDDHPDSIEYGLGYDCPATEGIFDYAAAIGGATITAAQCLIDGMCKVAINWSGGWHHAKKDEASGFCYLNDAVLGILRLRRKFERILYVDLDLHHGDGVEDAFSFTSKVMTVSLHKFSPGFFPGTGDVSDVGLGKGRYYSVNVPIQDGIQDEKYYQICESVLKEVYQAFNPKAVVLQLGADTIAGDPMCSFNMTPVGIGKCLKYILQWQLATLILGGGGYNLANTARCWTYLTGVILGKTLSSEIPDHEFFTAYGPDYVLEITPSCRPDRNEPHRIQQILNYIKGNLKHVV
Outline: (§2)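 HCT116 or U937 cells were treated at 10 µM for 24–48 h and lysed in NP40 buffer with protease/phosphatase inhibitors. 50 µg protein was resolved by SDS-PAGE and probed with anti-acetyl-SMC3 (Lys105/106, 1:1000), normalized to GAPDH (1:3000). PCI served as positive control, and band intensities were semi-quantified by densitometry.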

Histone deacetylase 8 = target: T2, Histone deacetylase 8 (Homo sapiens, UniProt Q9BY41); assay: Inhibition of recombinant human HDAC8 using FLUOR DE LYS as substrate preincubated for 15 mins followed by substrate addition measured after 1 hrs by fluorescence plate reader analysis
T2 sequence (Q9BY41 whole entry): T1 sequence (whole entry)
Outline: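 Kit recombinant human HDAC8 (0.45 U/reaction) was preincubated 15 min with compound (0.5% DMSO; DMSO-only control). Fluor de Lys substrate was then added at 50 µM final and the reaction ran 1 h at 30 °C. It was quenched with 2 µM TSA in Developer II for a further 1 h at 30 °C, and fluorescence read at ex 370/em 450 nm. IC50 came from nonlinear dose–response fitting.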

[3] = target: T1, Histone deacetylase 8 (Homo sapiens); assay: Inhibition of HDAC8 in human HCT-116 cells assessed as increase in acetylation level of SMC3 at 10 uM measured after 24 hrs by Western blot analysis; assay type: cell-based; outline: as §2
[4] = Cytotoxicity against mouse NIH3T3 cells assessed as inhibition of cell growth by neutral red uptake assay
Histone deacetylase 1 = Histone deacetylase 1 (Homo sapiens, UniProt Q13547); assay: Inhibition of recombinant human full length C-terminal FLAG/His-tagged HDAC1 expressed in Sf9 insect cells using ZMAL (Z-(Ac)Lys-AMC as substrate measured after 90 mins by fluorescence plate reader analysis
[5] = target: T3, Protein deacetylase HDAC6 (Homo sapiens, UniProt Q9UBN7); assay: Inhibition of recombinant human full length N-terminal GST-tagged HDAC6 expressed in Sf9 cells using ZMAL (Z-(Ac)Lys-AMC as substrate measured after 90 mins by fluorescence plate reader analysis
T3 sequence (Q9UBN7 whole entry): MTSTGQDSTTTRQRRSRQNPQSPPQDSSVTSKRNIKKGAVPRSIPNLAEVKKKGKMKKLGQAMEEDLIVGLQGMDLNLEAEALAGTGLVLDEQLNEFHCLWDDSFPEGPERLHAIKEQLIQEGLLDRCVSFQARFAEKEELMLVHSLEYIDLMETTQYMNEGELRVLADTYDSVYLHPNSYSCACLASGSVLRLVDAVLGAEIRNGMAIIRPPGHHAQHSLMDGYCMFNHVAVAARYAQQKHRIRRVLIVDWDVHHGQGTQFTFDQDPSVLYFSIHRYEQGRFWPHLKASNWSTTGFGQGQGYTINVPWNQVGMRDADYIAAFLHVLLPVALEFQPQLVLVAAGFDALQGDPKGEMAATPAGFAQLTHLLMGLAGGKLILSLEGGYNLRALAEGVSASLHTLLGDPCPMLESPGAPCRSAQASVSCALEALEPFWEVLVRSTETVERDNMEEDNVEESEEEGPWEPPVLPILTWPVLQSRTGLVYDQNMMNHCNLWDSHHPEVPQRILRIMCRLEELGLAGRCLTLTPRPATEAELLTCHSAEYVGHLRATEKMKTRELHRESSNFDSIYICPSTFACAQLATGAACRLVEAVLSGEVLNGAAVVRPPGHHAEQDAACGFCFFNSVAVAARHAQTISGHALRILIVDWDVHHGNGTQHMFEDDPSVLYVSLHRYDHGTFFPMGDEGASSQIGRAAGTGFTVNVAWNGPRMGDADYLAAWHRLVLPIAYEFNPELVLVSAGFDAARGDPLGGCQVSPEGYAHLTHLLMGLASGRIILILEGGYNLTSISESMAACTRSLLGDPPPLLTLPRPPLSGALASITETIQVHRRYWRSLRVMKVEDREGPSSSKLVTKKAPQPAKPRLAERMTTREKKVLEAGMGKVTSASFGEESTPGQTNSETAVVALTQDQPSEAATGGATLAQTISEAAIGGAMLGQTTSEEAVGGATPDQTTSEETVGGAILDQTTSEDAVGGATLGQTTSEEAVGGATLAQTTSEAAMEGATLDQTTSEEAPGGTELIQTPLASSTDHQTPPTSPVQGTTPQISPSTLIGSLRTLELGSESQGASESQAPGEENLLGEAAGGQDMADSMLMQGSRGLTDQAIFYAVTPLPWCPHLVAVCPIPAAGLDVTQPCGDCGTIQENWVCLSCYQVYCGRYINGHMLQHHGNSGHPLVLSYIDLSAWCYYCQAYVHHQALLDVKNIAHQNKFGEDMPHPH

Homo sapiens [6] = species: Homo sapiens; assay: Selectivity index, ratio of IC50 for inhibition of recombinant human full length C-terminal FLAG/His-tagged HDAC1 expressed in Sf9 insect cells to IC50 for inhibition recombinant human HDAC8; outline: as §1
HCT-116 = assay: Antiproliferation activity against human HCT-116 cells assessed as reduction in cell viability at 5 to 50 uM measured after 48 hrs by MTT assay; assay type: functional, cell-based; conditions: dose 5-50 µM
Outline: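 HCT116 cells in DMEM with 10% heat-inactivated FBS were seeded at 3×10^4 cells/well and treated in triplicate at 1, 5, 10 and 50 µM for 24 and 48 h. MTT at 0.5 mg/mL was added for 3 h, formazan was dissolved in DMSO, and absorbance was read at 570 nm.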

Histone deacetylase 1, sequence (Q13547 whole entry): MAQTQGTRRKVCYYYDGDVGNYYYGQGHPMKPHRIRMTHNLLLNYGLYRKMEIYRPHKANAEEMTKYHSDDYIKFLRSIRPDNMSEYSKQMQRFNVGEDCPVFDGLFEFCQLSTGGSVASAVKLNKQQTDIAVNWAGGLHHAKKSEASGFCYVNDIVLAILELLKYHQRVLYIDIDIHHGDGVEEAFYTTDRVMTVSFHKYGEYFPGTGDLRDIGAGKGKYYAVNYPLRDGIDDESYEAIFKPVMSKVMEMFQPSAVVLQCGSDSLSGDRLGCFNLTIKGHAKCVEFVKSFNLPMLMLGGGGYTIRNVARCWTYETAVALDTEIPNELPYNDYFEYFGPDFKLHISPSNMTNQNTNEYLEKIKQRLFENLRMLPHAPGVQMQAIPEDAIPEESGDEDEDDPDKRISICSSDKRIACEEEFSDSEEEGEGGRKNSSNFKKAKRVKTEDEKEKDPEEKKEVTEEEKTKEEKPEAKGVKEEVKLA

- inhibition [2]: Active
- IC50 (Histone deacetylase 8): 113 nM
- inhibition [3]: Active
- IC50 (Histone deacetylase 1): 9700 nM
- IC50 [5]: 91 nM
SMILES: O=C(NO)c1ccc(CC(=O)N2CCC(N3CC(c4ccccc4)(c4ccccc4)C3=O)CC2)cc1
- Ratio IC50 (Homo sapiens [1]): 1
- CC50 [4]: 48000 nM
- Ratio IC50 (Homo sapiens [6]): 86
- Activity (HCT-116): Active

SMILES: O=C(NO)c1ccc(CNC(=O)N2CCC(N3C(=O)[C@H](c4ccccc4)[C@H]3c3ccccc3)CC2)cc1 (racemic)
- Ratio IC50 (Homo sapiens [1]): 2
- inhibition [2]: Active
- IC50 (Histone deacetylase 8): 42 nM
- inhibition [3]: Active
- CC50 [4]: 101000 nM
- IC50 (Histone deacetylase 1): 4200 nM
- IC50 [5]: 21 nM
- Ratio IC50 (Homo sapiens [6]): 100
- Activity (HCT-116): Active

SMILES: O=C(NO)c1ccc(CNC(=O)N2CCC(N3CC(c4ccccc4)(c4ccccc4)C3=O)CC2)cc1
- Ratio IC50 (Homo sapiens [1]): 29
- inhibition [2]: Active
- IC50 (Histone deacetylase 8): 99 nM
- inhibition [3]: Active
- CC50 [4]: 40000 nM
- IC50 (Histone deacetylase 1): 4300 nM
- IC50 [5]: 3.4 nM
- Ratio IC50 (Homo sapiens [6]): 43
- Activity (HCT-116): Active
